Test results taken from ChEMBL document CHEMBL2440016, “Targeting the human parasite Leishmania donovani: discovery of a new promising anti-infectious pharmacophore in 3-nitroimidazo[1,2-a]pyridine series” (Bioorg Med Chem, 2013).

Tested on: not listed separately
Test: Selectivity index, ratio of CC50 for human HepG2 cells to IC50 for Leishmania donovani MHOM/IN/00/DEVI
Format: functional
Conditions: not given
Summary of the method: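 SI = HepG2 CC50 / L. donovani IC50.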

| Structure (SMILES) | Ratio CC50/IC50 |
| --- | --- |
| O=[N+]([O-])c1c(CS(=O)(=O)c2ccccc2)nc2ccc(I)cn12 | >7.9 |
| Cc1ccc(S(=O)(=O)Cc2nc3ccc(Br)cn3c2[N+](=O)[O-])cc1 | 0.13 |
| Cc1ccc(S(=O)(=O)Cc2cn3cc(Cl)ccc3n2)cc1 | 2 |
| O=[N+]([O-])c1c(CCl)nc2ccc(Br)cn12 | 1.6 |
| O=[N+]([O-])c1c(CSc2ccccc2)nc2ccc(Br)cn12 | <0.05 |
| COc1cc(-c2ccc3nc(CS(=O)(=O)c4ccccc4)c([N+](=O)[O-])n3c2)cc(OC)c1OC | <0.7 |
| O=[N+]([O-])c1c(CS(=O)(=O)c2ccc(Br)cc2)nc2ccc(Br)cn12 | 1.6 |
| O=S(=O)(Cc1cn2cc(Cl)ccc2n1)c1ccc(Cl)cc1 | <1.4 |
| Cc1ccc(S(=O)(=O)Cc2nc3ccc(I)cn3c2[N+](=O)[O-])cc1 | >1.3 |
| O=S(=O)(Cc1cn2cc(Br)ccc2n1)c1ccc(Cl)cc1 | <0.5 |
| O=S(=O)(Cc1cn2cc(Cl)ccc2n1)c1ccccc1 | <0.3 |
| O=[N+]([O-])c1c(CS(=O)(=O)c2ccc(C(F)(F)F)cc2)nc2ccc(Br)cn12 | <0.6 |
| O=S(=O)(Cc1cn2cc(I)ccc2n1)c1ccccc1 | <0.1 |
| O=[N+]([O-])c1c(CS(=O)(=O)c2ccc(I)cc2)nc2ccc(Br)cn12 | <0.4 |
| O=[N+]([O-])c1c(CS(=O)(=O)c2ccc(Cl)cc2)nc2ccc(Cl)cn12 | 1.1 |
| O=S(=O)(Cc1cn2cc(Br)ccc2n1)c1ccccc1 | 0.15 |
| Cc1ccc(S(=O)(=O)Cc2cn3cc(Br)ccc3n2)cc1 | <0.6 |
| O=[N+]([O-])c1c(CS(=O)(=O)c2ccc(Cl)cc2)nc2ccc(I)cn12 | >1.7 |

Tested on: not listed separately
Test: Cytotoxicity against human HepG2 cells after 72 hrs by MTT assay
Format: cell-based
Conditions: HepG2 cells
Summary of the method: (§1)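 Cells plated in RPMI with 10% FCS, L-glutamine and penicillin/streptomycin, 24 h at 37 °C, 6% CO2. Compound dilutions then added for 72 h. MTT 0.5 mg/mL in PBS for 2 h, formazan dissolved in DMSO, A570 with 630 nm reference. Viability taken as % of untreated control. Doxorubicin served as positive control. CC50 from the dose-response curve.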

| Structure (SMILES) | CC50 at 72 h |
| --- | --- |
| O=[N+]([O-])c1c(CS(=O)(=O)c2ccccc2)nc2ccc(I)cn12 | > 100 µM |
| Cc1ccc(S(=O)(=O)Cc2nc3ccc(Br)cn3c2[N+](=O)[O-])cc1 | 5.9 µM |
| Cc1ccc(S(=O)(=O)Cc2cn3cc(Cl)ccc3n2)cc1 | 68.3 µM |
| O=[N+]([O-])c1c(CCl)nc2ccc(Br)cn12 | 15.6 µM |
| O=[N+]([O-])c1c(CSc2ccccc2)nc2ccc(Br)cn12 | 0.53 µM |
| COc1cc(-c2ccc3nc(CS(=O)(=O)c4ccccc4)c([N+](=O)[O-])n3c2)cc(OC)c1OC | 34.7 µM |
| O=[N+]([O-])c1c(CS(=O)(=O)c2ccc(Br)cc2)nc2ccc(Br)cn12 | 39 µM |
| O=S(=O)(Cc1cn2cc(Cl)ccc2n1)c1ccc(Cl)cc1 | 71.5 µM |
| Cc1ccc(S(=O)(=O)Cc2nc3ccc(I)cn3c2[N+](=O)[O-])cc1 | > 50 µM |
| O=S(=O)(Cc1cn2cc(Br)ccc2n1)c1ccc(Cl)cc1 | 23 µM |
| O=S(=O)(Cc1cn2cc(Cl)ccc2n1)c1ccccc1 | 16.5 µM |
| O=[N+]([O-])c1c(CS(=O)(=O)c2ccc(C(F)(F)F)cc2)nc2ccc(Br)cn12 | 31.7 µM |
| O=S(=O)(Cc1cn2cc(I)ccc2n1)c1ccccc1 | 5 µM |
| O=[N+]([O-])c1c(CS(=O)(=O)c2ccc(I)cc2)nc2ccc(Br)cn12 | 20.3 µM |
| O=[N+]([O-])c1c(CS(=O)(=O)c2ccc(Cl)cc2)nc2ccc(Cl)cn12 | > 25 µM |
| O=S(=O)(Cc1cn2cc(Br)ccc2n1)c1ccccc1 | 7.3 µM |
| Cc1ccc(S(=O)(=O)Cc2cn3cc(Br)ccc3n2)cc1 | 28.9 µM |
| O=[N+]([O-])c1c(CS(=O)(=O)c2ccc(Cl)cc2)nc2ccc(I)cn12 | > 50 µM |

Tested on: not listed separately
Test: Selectivity index, ratio of CC50 for mouse J774.1 cells to IC50 for Leishmania donovani MHOM/IN/00/DEVI
Format: functional
Conditions: not given

| Structure (SMILES) | Ratio CC50/IC50 |
| --- | --- |
| O=[N+]([O-])c1c(CS(=O)(=O)c2ccccc2)nc2ccc(I)cn12 | 2.1 |
| Cc1ccc(S(=O)(=O)Cc2nc3ccc(Br)cn3c2[N+](=O)[O-])cc1 | 1 |
| Cc1ccc(S(=O)(=O)Cc2cn3cc(Cl)ccc3n2)cc1 | 0.9 |
| O=[N+]([O-])c1c(CCl)nc2ccc(Br)cn12 | 0.5 |
| COc1cc(-c2ccc3nc(CS(=O)(=O)c4ccccc4)c([N+](=O)[O-])n3c2)cc(OC)c1OC | <0.1 |
| O=[N+]([O-])c1c(CS(=O)(=O)c2ccc(Br)cc2)nc2ccc(Br)cn12 | 1.1 |
| O=S(=O)(Cc1cn2cc(Cl)ccc2n1)c1ccc(Cl)cc1 | <1.3 |
| Cc1ccc(S(=O)(=O)Cc2nc3ccc(I)cn3c2[N+](=O)[O-])cc1 | 0.9 |
| O=S(=O)(Cc1cn2cc(Br)ccc2n1)c1ccc(Cl)cc1 | <0.9 |
| O=S(=O)(Cc1cn2cc(Cl)ccc2n1)c1ccccc1 | <0.3 |
| O=S(=O)(Cc1cn2cc(I)ccc2n1)c1ccccc1 | <0.1 |
| O=[N+]([O-])c1c(CS(=O)(=O)c2ccc(I)cc2)nc2ccc(Br)cn12 | <0.3 |
| O=[N+]([O-])c1c(CS(=O)(=O)c2ccc(Cl)cc2)nc2ccc(Cl)cn12 | 1.8 |
| O=S(=O)(Cc1cn2cc(Br)ccc2n1)c1ccccc1 | <0.1 |
| Cc1ccc(S(=O)(=O)Cc2cn3cc(Br)ccc3n2)cc1 | <0.4 |
| O=[N+]([O-])c1c(CS(=O)(=O)c2ccc(Cl)cc2)nc2ccc(I)cn12 | 1.5 |

Tested on: not listed separately
Test: Cytotoxicity against mouse J774.1 cells after 72 hrs by MTT assay
Format: cell-based
Conditions: J774.1 cells
Summary of the method: as §1

| Structure (SMILES) | CC50 at 72 h |
| --- | --- |
| O=[N+]([O-])c1c(CS(=O)(=O)c2ccccc2)nc2ccc(I)cn12 | 27 µM |
| Cc1ccc(S(=O)(=O)Cc2nc3ccc(Br)cn3c2[N+](=O)[O-])cc1 | 44.3 µM |
| Cc1ccc(S(=O)(=O)Cc2cn3cc(Cl)ccc3n2)cc1 | 33.3 µM |
| O=[N+]([O-])c1c(CCl)nc2ccc(Br)cn12 | 4.9 µM |
| O=[N+]([O-])c1c(CSc2ccccc2)nc2ccc(Br)cn12 | > 6 µM |
| COc1cc(-c2ccc3nc(CS(=O)(=O)c4ccccc4)c([N+](=O)[O-])n3c2)cc(OC)c1OC | 5 µM |
| O=[N+]([O-])c1c(CS(=O)(=O)c2ccc(Br)cc2)nc2ccc(Br)cn12 | 28.2 µM |
| O=S(=O)(Cc1cn2cc(Cl)ccc2n1)c1ccc(Cl)cc1 | 68.7 µM |
| Cc1ccc(S(=O)(=O)Cc2nc3ccc(I)cn3c2[N+](=O)[O-])cc1 | 34.8 µM |
| O=S(=O)(Cc1cn2cc(Br)ccc2n1)c1ccc(Cl)cc1 | 43.9 µM |
| O=S(=O)(Cc1cn2cc(Cl)ccc2n1)c1ccccc1 | 13.3 µM |
| O=[N+]([O-])c1c(CS(=O)(=O)c2ccc(C(F)(F)F)cc2)nc2ccc(Br)cn12 | > 25 µM |
| O=S(=O)(Cc1cn2cc(I)ccc2n1)c1ccccc1 | 5.2 µM |
| O=[N+]([O-])c1c(CS(=O)(=O)c2ccc(I)cc2)nc2ccc(Br)cn12 | 16.2 µM |
| O=[N+]([O-])c1c(CS(=O)(=O)c2ccc(Cl)cc2)nc2ccc(Cl)cn12 | 42.4 µM |
| O=S(=O)(Cc1cn2cc(Br)ccc2n1)c1ccccc1 | 6.4 µM |
| Cc1ccc(S(=O)(=O)Cc2cn3cc(Br)ccc3n2)cc1 | 20.9 µM |
| O=[N+]([O-])c1c(CS(=O)(=O)c2ccc(Cl)cc2)nc2ccc(I)cn12 | 43.6 µM |

Tested on: Leishmania donovani
Test: Antimicrobial activity against Leishmania donovani MHOM/IN/00/DEVI promastigotes after 72 hrs by MTT assay
Format: functional, organism-based
Conditions: Leishmania donovani, MHOM/IN/00/DEVI, 72 h; read-out: IC50
Summary of the method: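 Log-phase promastigotes in Schneider's medium with 20% FCS, 2 mM L-glutamine and penicillin/streptomycin, at 10⁶ parasites/mL. Compound dilutions run in duplicate, final DMSO <0.5%, 72 h at 27 °C. MTT 0.5 mg/mL for 6 h at 27 °C, formazan dissolved in DMSO, A570.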

| Structure (SMILES) | IC50 |
| --- | --- |
| O=[N+]([O-])c1c(CS(=O)(=O)c2ccccc2)nc2ccc(I)cn12 | 12.6 µM |
| Cc1ccc(S(=O)(=O)Cc2nc3ccc(Br)cn3c2[N+](=O)[O-])cc1 | 44.1 µM |
| Cc1ccc(S(=O)(=O)Cc2cn3cc(Cl)ccc3n2)cc1 | 33.5 µM |
| O=[N+]([O-])c1c(CCl)nc2ccc(Br)cn12 | 9.6 µM |
| O=[N+]([O-])c1c(CSc2ccccc2)nc2ccc(Br)cn12 | > 10 µM |
| COc1cc(-c2ccc3nc(CS(=O)(=O)c4ccccc4)c([N+](=O)[O-])n3c2)cc(OC)c1OC | > 50 µM |
| O=[N+]([O-])c1c(CS(=O)(=O)c2ccc(Br)cc2)nc2ccc(Br)cn12 | 24.3 µM |
| O=S(=O)(Cc1cn2cc(Cl)ccc2n1)c1ccc(Cl)cc1 | > 50 µM |
| Cc1ccc(S(=O)(=O)Cc2nc3ccc(I)cn3c2[N+](=O)[O-])cc1 | 39.2 µM |
| O=S(=O)(Cc1cn2cc(Br)ccc2n1)c1ccc(Cl)cc1 | > 50 µM |
| O=S(=O)(Cc1cn2cc(Cl)ccc2n1)c1ccccc1 | > 50 µM |
| O=[N+]([O-])c1c(CS(=O)(=O)c2ccc(C(F)(F)F)cc2)nc2ccc(Br)cn12 | > 50 µM |
| O=S(=O)(Cc1cn2cc(I)ccc2n1)c1ccccc1 | > 50 µM |
| O=[N+]([O-])c1c(CS(=O)(=O)c2ccc(I)cc2)nc2ccc(Br)cn12 | > 50 µM |
| O=[N+]([O-])c1c(CS(=O)(=O)c2ccc(Cl)cc2)nc2ccc(Cl)cn12 | 23 µM |
| O=S(=O)(Cc1cn2cc(Br)ccc2n1)c1ccccc1 | > 50 µM |
| Cc1ccc(S(=O)(=O)Cc2cn3cc(Br)ccc3n2)cc1 | > 50 µM |
| O=[N+]([O-])c1c(CS(=O)(=O)c2ccc(Cl)cc2)nc2ccc(I)cn12 | 29.1 µM |
